Assays:
[1] = Biodistribution in Stomach content of C57BL/6 mouse bearing mouse B16-F0 cells at 0.74 to 0.92 MBq, iv after 24 hrs; format: ADME, organism-based; conditions: in vivo
How it was run: (§1)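 Male C57BL6 mice with s.c. left-flank B16-F0 melanoma (5 × 10⁵ cells in PBS). Two mice per time point frozen in liquid nitrogen after CO₂ sacrifice. Eight 40 µm whole-body cryosections per mouse read by multiwire proportional counter. cpm/mm² converted to kBq/g and expressed as %ID/g.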

[2] = Biodistribution in Stomach content of C57BL/6 mouse bearing mouse B16-F0 cells at 0.74 to 0.92 MBq, iv after 6 hrs; format: ADME, organism-based; conditions: in vivo; how it was run: as §1
[3] = Biodistribution in tumor of C57BL/6 mouse bearing mouse B16-F0 cells at 0.74 to 0.92 MBq, iv after 3 hrs; format: ADME, organism-based, Neoplasm; conditions: in vivo
How it was run: (§2)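 [¹²⁵I]-labelled compound given iv by tail vein (0.1 µmol per mouse) to male C57BL6 mice bearing s.c. B16-F0 flank tumours (5 × 10⁵ cells in PBS). Two mice per time point were killed by CO₂, frozen in liquid nitrogen and cut into 40 µm cryosections, eight slices per mouse. Slice radioactivity was read on a multiwire proportional counter, converted to kBq/g and reported as %ID/g.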

[4] = Ratio of drug level in tumor to lung of C57BL/6 mouse bearing mouse B16-F0 cells at 0.74 to 0.92 MBq, iv after 1 hr; format: ADME, organism-based; conditions: in vivo
How it was run: (§3)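 Tumour and organ radioactive concentrations came from whole-body cryosection counting (40 µm slices, eight per mouse, two mice per time) after tail-vein injection of the [¹²⁵I]-labelled compound (0.1 µmol) into male C57BL6 mice bearing s.c. B16-F0 melanoma. Each value is the ratio of the tumour concentration to the organ concentration.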

[5] = Biodistribution in uvea of C57BL/6 mouse bearing mouse B16-F0 cells at 0.74 to 0.92 MBq, iv after 1 hr; format: ADME, organism-based, Uveal tract; conditions: in vivo; how it was run: as §2
[6] = Biodistribution in uvea of C57BL/6 mouse bearing mouse B16-F0 cells at 0.74 to 0.92 MBq, iv after 3 hrs; format: ADME, organism-based, Uveal tract; conditions: in vivo; how it was run: as §2
[7] = Ratio of drug level in tumor to lung of C57BL/6 mouse bearing mouse B16-F0 cells at 0.74 to 0.92 MBq, iv after 6 hrs; format: ADME, organism-based; conditions: in vivo; how it was run: as §3
[8] = Biodistribution in uvea of C57BL/6 mouse bearing mouse B16-F0 cells at 0.74 to 0.92 MBq, iv after 6 hrs; format: ADME, organism-based, Uveal tract; conditions: in vivo; how it was run: as §2
[9] = Ratio of drug level in tumor to liver of C57BL/6 mouse bearing mouse B16-F0 cells at 0.74 to 0.92 MBq, iv after 24 hrs; format: ADME, organism-based; conditions: in vivo; how it was run: as §3
[10] = Ratio of drug level in tumor to liver of C57BL/6 mouse bearing mouse B16-F0 cells at 0.74 to 0.92 MBq, iv after 3 hrs; format: ADME, organism-based; conditions: in vivo; how it was run: as §3
Kidney [11] = test: Biodistribution in kidney of C57BL/6 mouse bearing mouse B16-F0 cells at 0.74 to 0.92 MBq, iv after 6 hrs; format: ADME, organism-based; conditions: in vivo; how it was run: as §1
[12] = Biodistribution in tumor of C57BL/6 mouse bearing mouse B16-F0 cells at 0.74 to 0.92 MBq, iv after 24 hrs; format: ADME, organism-based, Neoplasm; conditions: in vivo; how it was run: as §2
Pancreas = test: Biodistribution in pancreas of C57BL/6 mouse bearing mouse B16-F0 cells at 0.74 to 0.92 MBq, iv after 1 hr; format: ADME, organism-based; conditions: in vivo; how it was run: as §1
Kidney [13] = test: Biodistribution in kidney of C57BL/6 mouse bearing mouse B16-F0 cells at 0.74 to 0.92 MBq, iv after 1 hr; format: ADME, organism-based; conditions: in vivo; how it was run: as §1
Muscle tissue [14] = test: Biodistribution in muscle of C57BL/6 mouse bearing mouse B16-F0 cells at 0.74 to 0.92 MBq, iv after 6 hrs; format: ADME, organism-based; conditions: in vivo; how it was run: as §1
[15] = Biodistribution in Stomach content of C57BL/6 mouse bearing mouse B16-F0 cells at 0.74 to 0.92 MBq, iv after 1 hr; format: ADME, organism-based; conditions: in vivo; how it was run: as §1
Blood [16] = test: Biodistribution in blood of C57BL/6 mouse bearing mouse B16-F0 cells at 0.74 to 0.92 MBq, iv after 1 hr; format: ADME, organism-based; conditions: in vivo; how it was run: as §1
Muscle tissue [17] = test: Biodistribution in muscle of C57BL/6 mouse bearing mouse B16-F0 cells at 0.74 to 0.92 MBq, iv after 1 hr; format: ADME, organism-based; conditions: in vivo; how it was run: as §1
Muscle tissue [18] = test: Biodistribution in muscle of C57BL/6 mouse bearing mouse B16-F0 cells at 0.74 to 0.92 MBq, iv after 3 hrs; format: ADME, organism-based; conditions: in vivo; how it was run: as §1
[19] = Biodistribution in tumor of C57BL/6 mouse bearing mouse B16-F0 cells at 0.74 to 0.92 MBq, iv after 72 hrs; format: ADME, organism-based, Neoplasm; conditions: in vivo; how it was run: as §2
Kidney [20] = test: Biodistribution in kidney of C57BL/6 mouse bearing mouse B16-F0 cells at 0.74 to 0.92 MBq, iv after 3 hrs; format: ADME, organism-based; conditions: in vivo; how it was run: as §1
[21] = Biodistribution in tumor of C57BL/6 mouse bearing mouse B16-F0 cells at 0.74 to 0.92 MBq, iv after 6 hrs; format: ADME, organism-based, Neoplasm; conditions: in vivo; how it was run: as §2
[22] = Partition coefficient, log P in phosphate buffer solution at pH 7.4; format: physicochemical
How it was run: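 Shake-flask partition: 50 µM [¹²⁵I]-labelled compound in phosphate buffer pH 7.4 was mixed with 2 mL n-octanol. Each phase was γ-counted, P was taken as the octanol/buffer activity ratio, and log P was reported.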

[23] = Drug excretion in mouse B16-F0 cells bearing C57BL/6 mouse urine at 0.74 to 0.92 MBq, iv after 72 hrs; format: ADME, organism-based; conditions: in vivo
How it was run: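 Urine was collected from two B16-F0 tumour-bearing C57BL6 mice for up to 72 h after iv tail-vein injection of the [¹²⁵I]-labelled compound (0.1 µmol). Samples were counted to give cumulative urinary excretion as %ID.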

[24] = Ratio of drug level in tumor to brain of C57BL/6 mouse bearing mouse B16-F0 cells at 0.74 to 0.92 MBq, iv after 1 hr; format: ADME, organism-based; conditions: in vivo; how it was run: as §3
Blood [25] = test: Biodistribution in blood of C57BL/6 mouse bearing mouse B16-F0 cells at 0.74 to 0.92 MBq, iv after 3 hrs; format: ADME, organism-based; conditions: in vivo; how it was run: as §1
Spleen [26] = test: Biodistribution in spleen of C57BL/6 mouse bearing mouse B16-F0 cells at 0.74 to 0.92 MBq, iv after 6 hrs; format: ADME, organism-based; conditions: in vivo; how it was run: as §2
[27] = Biodistribution in uvea of C57BL/6 mouse bearing mouse B16-F0 cells at 0.74 to 0.92 MBq, iv after 72 hrs; format: ADME, organism-based, Uveal tract; conditions: in vivo; how it was run: as §2
Blood [28] = test: Biodistribution in blood of C57BL/6 mouse bearing mouse B16-F0 cells at 0.74 to 0.92 MBq, iv after 6 hrs; format: ADME, organism-based; conditions: in vivo; how it was run: as §1
[29] = Biodistribution in uvea of C57BL/6 mouse bearing mouse B16-F0 cells at 0.74 to 0.92 MBq, iv after 24 hrs; format: ADME, organism-based, Uveal tract; conditions: in vivo; how it was run: as §2
Spleen [30] = test: Biodistribution in spleen of C57BL/6 mouse bearing mouse B16-F0 cells at 0.74 to 0.92 MBq, iv after 3 hrs; format: ADME, organism-based; conditions: in vivo; how it was run: as §2
Thyroid gland [31] = test: Biodistribution in thyroid of C57BL/6 mouse bearing mouse B16-F0 cells at 0.74 to 0.92 MBq, iv after 6 hrs; format: ADME, organism-based; conditions: in vivo; how it was run: as §2
Thyroid gland [32] = test: Biodistribution in thyroid of C57BL/6 mouse bearing mouse B16-F0 cells at 0.74 to 0.92 MBq, iv after 24 hrs; format: ADME, organism-based; conditions: in vivo; how it was run: as §2
Thyroid gland [33] = test: Biodistribution in thyroid of C57BL/6 mouse bearing mouse B16-F0 cells at 0.74 to 0.92 MBq, iv after 3 hrs; format: ADME, organism-based; conditions: in vivo; how it was run: as §2

Compound	Drug uptake [2]	Drug uptake [3]	Ratio [4]	Drug uptake [5]	Drug uptake [6]	Ratio [7]	Drug uptake [8]	Ratio [9]	Ratio [10]	Drug uptake (Kidney [11])	Drug uptake [12]	Drug uptake (Pancreas)	Drug uptake (Kidney [13])	Drug uptake (Muscle tissue [14])	Drug uptake [15]	Drug uptake (Blood [16])	Drug uptake (Muscle tissue [17])	Drug uptake (Muscle tissue [18])	Drug uptake [19]	Drug uptake (Kidney [20])	other results
CCN(CC)CCNC(=O)c1cc2cc([125I])ccc2[nH]1.Cl	21.84 % ID/g	10.2 % ID/g	0.58	11.7 % ID/g	12.78 % ID/g	5.79	13.2 % ID/g	5.07	1.96	2.5 % ID/g	8.2 % ID/g	7.15 % ID/g	4.19 % ID/g	0.31 % ID/g	35.41 % ID/g	1.6 % ID/g	1.5 % ID/g	0.49 % ID/g	0.8 % ID/g	4.19 % ID/g	Drug uptake [1]: 2.1 % ID/g; Drug uptake [21]: 9.8 % ID/g; logD [22]: 1.69; Activity [23]: 21.5%; Ratio [24]: 1.69; Drug uptake (Blood [25]): 0.79 % ID/g; Drug uptake (Spleen [26]): 1.68 % ID/g; Drug uptake [27]: 5.86 % ID/g; Drug uptake (Blood [28]): 0.67 % ID/g; Drug uptake [29]: 8.81 % ID/g; Drug uptake (Spleen [30]): 2.79 % ID/g
CCN(CC)CCNC(=O)c1cnc2cc([125I])ccc2n1.Cl.Cl	21.09 % ID/g	27.7 % ID/g	2.17	33.82 % ID/g	24.79 % ID/g	9.13	32.3 % ID/g	14.54	3.12	7.69 % ID/g	21.7 % ID/g	7.6 % ID/g	16.46 % ID/g	0.87 % ID/g	24.33 % ID/g	3.45 % ID/g	2.04 % ID/g	0.86 % ID/g	12.5 % ID/g	9.3 % ID/g	Drug uptake (Thyroid gland [31]): 83.77 % ID/g; Drug uptake (Thyroid gland [32]): 94.22 % ID/g; Drug uptake (Thyroid gland [33]): 39.76 % ID/g; Drug uptake [21]: 40.7 % ID/g; logD [22]: 1.12; Activity [23]: 70.2%; Ratio [24]: 7.26; Drug uptake (Blood [25]): 2.91 % ID/g; Drug uptake [27]: 25.26 % ID/g; Drug uptake (Blood [28]): 3.09 % ID/g; Drug uptake [29]: 32.44 % ID/g; Drug uptake (Spleen [30]): 4.69 % ID/g
CCN(CC)CCNC(=O)c1ccc2cc([125I])ccc2n1.Cl.Cl	65.36 % ID/g	25.4 % ID/g	2.09	32.71 % ID/g	33.1 % ID/g	3.23	36.62 % ID/g	5.39	2.85	7.6 % ID/g	12.1 % ID/g	9.8 % ID/g	11.82 % ID/g	0.95 % ID/g	48.03 % ID/g	7.01 % ID/g	1.79 % ID/g	1.14 % ID/g	5.9 % ID/g	12.59 % ID/g	Drug uptake [1]: 2.33 % ID/g; Drug uptake [21]: 17.2 % ID/g; logD [22]: 1.87; Activity [23]: 80.7%; Ratio [24]: 10.02; Drug uptake (Blood [25]): 5.57 % ID/g; Drug uptake (Spleen [26]): 7.6 % ID/g; Drug uptake [27]: 18.3 % ID/g; Drug uptake (Blood [28]): 5.91 % ID/g; Drug uptake [29]: 22.27 % ID/g; Drug uptake (Spleen [30]): 10.63 % ID/g

From ChEMBL document CHEMBL1150393, “Evaluation of radiolabeled (hetero)aromatic analogues of N-(2-diethylaminoethyl)-4-iodobenzamide for imaging and targeted radionuclide therapy of melanoma” (J Med Chem, 2008)
